Bioassay records from PubChem BioAssay.
Sampled rows, rich in hits. Any-hit rate of the full collection: about 1.5%.
dFosB act-1: activators of delta FosB homodimer, primary screen, biochemical, fluorescence polarization, TAMRA-CDK5 oligo, single point; actives 0.99% (n = 340,000); purified delta FosB; percent of positive-control signal above neutral wells; Protein FosB (Mus musculus), P13346; activation, % at 25 µM; AID 493131, 2011;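 active = mean activation above about 17%, with every replicate also reaching it, limit read from the data, passing the limit was not always enough; inconclusive = only one of the two conditions met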
S100A4 inh HTS: inhibitors of S100A4-myosin IIA peptide binding, primary screen, biochemical, fluorescence polarization, TAMRA-MyoIIA peptide; Protein S100-A4 (Homo sapiens), P26447; inhibition, % at 10.7 µM; actives 0.14% (n = 360,000);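 active = mean inhibition of at least 70% across replicates, with every replicate also reaching that level; inconclusive = mean inhibition reaches 70% but some replicates fall short; inactive = mean inhibition below 70%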
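Material: S100A4 monomer protein | Medium: HEPES pH 7.2 with CaCl2, KCl, NaCl, DTT, Triton | Reagent: Labelled myosin peptide probe, 5 nM | Doses: One dose per compound | Times: 5 min incubation before reading | Benchmarks: Neutral control DMSO, positive control TFP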
RAD54 branch: inhibitors of human RAD54 branch migration, primary screen, biochemical, fluorescence, single point; DNA repair and recombination protein RAD54-like (Homo sapiens), Q92698; RAD54 Holliday junction branch migration, FAM/BHQ fluorescence; inhibition, % at 10.4 µM; actives 0.14% (n = 360,000); AID 602329, 2012;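 active = mean normalized replicate activity at least 40 and at least half of replicates scoring 40 or more; inconclusive = only one of the two criteria met; inactive = mean below 40 and under half of replicates reaching 40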;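 also: 0% = median of neutral control wells and 100% = median of positive control wells; inhibitors cause a drop in the FAM fluorescence signal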
RAD52 anneal inh: RAD52 DNA annealing inhibitors, primary screen, biochemical, FRET, single point, set 2; DNA repair protein RAD52 homolog (Homo sapiens), P43351; recombinant RAD52 DNA annealing, FRET fluorescence; inhibition, % at 18.7 µM; actives 0.46% (n = 360,000); AID 651710, 2012;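 active = every replicate showing at least 50% inhibition; inconclusive = mean inhibition at least 50% but not in every replicate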
Target sequence (P43351 whole entry, looked up): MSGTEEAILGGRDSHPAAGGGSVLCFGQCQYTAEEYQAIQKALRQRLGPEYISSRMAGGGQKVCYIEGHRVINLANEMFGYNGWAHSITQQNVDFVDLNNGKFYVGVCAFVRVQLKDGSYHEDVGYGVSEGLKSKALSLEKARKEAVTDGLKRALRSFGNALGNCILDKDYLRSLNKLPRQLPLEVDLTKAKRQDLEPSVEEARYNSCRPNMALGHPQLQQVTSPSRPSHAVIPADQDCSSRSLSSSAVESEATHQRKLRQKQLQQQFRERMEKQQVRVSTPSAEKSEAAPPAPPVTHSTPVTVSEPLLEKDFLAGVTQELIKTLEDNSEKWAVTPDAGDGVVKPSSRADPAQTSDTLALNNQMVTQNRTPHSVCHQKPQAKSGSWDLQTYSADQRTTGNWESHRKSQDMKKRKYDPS
MLL AF4-AF9 inh: inhibitors of AF4 peptide binding to AF9, primary screen, biochemical, AlphaScreen, biotin-AF4 peptide, FLAG-AF9, single point. Protein AF-9 (Homo sapiens), P42568. inhibition, % at 10 µM. actives 0.47% (n = 350,000);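 active = every replicate reaching a set inhibition limit, whatever the replicate mean, cut at about 25% in these data; inconclusive = mean inhibition reaches that limit but some replicates miss it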;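 also: 0% = plate neutral control median and 100% = total signal loss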
dFosB act-2: activators of mouse delta FosB DNA binding, confirmation, biochemical, fluorescence polarization, TAMRA-CDK5 oligo, cherry-picked samples | shares compounds with dFosB act-1 | purified delta FosB; normalised: neutral wells 0, positive control 100 | activation, % at 24.9 µM | 2,400 tested, under 10 active | AID 588690, 2011;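 active = highest replicate activation at or above 34% and every replicate reaching that threshold; inconclusive = meets only one of the two criteria; inactive = meets neither criterion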;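 also: higher polarization means more probe DNA bound by delta FosB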
* marks the source's active call; other numbers are inactive results; ? = inconclusive; . = not tested or not shown.

SMILES	dFosB act-1	S100A4 inh HTS	RAD54 branch	RAD52 anneal inh	MLL AF4-AF9 inh	dFosB act-2
Cc1c(Cl)cccc1NC(=O)CCNC(=O)N1CC(=O)Nc2ccccc21	23*	-5	-1	-14	-6	6
CCC(C)NC(=O)Cn1c(=O)n(-c2ccc(OC)cc2)c(=O)c2ccc(C(=O)NCc3ccc(C)cc3)cc21 (stereo unspecified)	33*	0	-1	-6	0	5
CC[n+]1ccccc1/C=C/c1ccc(N(C)C)cc1	-3	-75	-54	-225	4	.
CCCn1nc(C(=O)Nc2cc(S(=O)(=O)Nc3ccc(OC)cc3)ccc2O)c2ccccc2c1=O	21*	0	-1	-6	2	2
COc1cccc(-n2nnc3c(=O)n(CC(=O)Nc4cc(C)on4)cnc32)c1	-2	5	.	-2	-2	.
O=C(NNc1ccccc1[N+](=O)[O-])Nc1ccc(Cl)c(Cl)c1	29*	-1	.	-14	3	5
CC=Cc1ccc2n(c1=O)C[C@@H]1[C@@H](CO)[C@H](C(=O)NCc3ccncc3)N(Cc3cncnc3)[C@H]21 (mixture of isomers)	.	-4	5	-8	-3	.
Cc1ccc(-c2ccc3c(c2)O[C@H](CN(C)C(=O)C2CCC2)[C@H](C)CN([C@@H](C)CO)S3(=O)=O)cc1	.	7	1	-6	0	.
C[C@H](CO)N1C[C@H](C)[C@@H](CN(C)Cc2ccc(Oc3ccccc3)cc2)Oc2ccc(NC(=O)CCCN(C)C)cc2C1=O	.	-5	9	16	21	.
Cc1ccc(NC(=O)c2cc(-c3ccc4c(c3)OCO4)on2)cc1	18*	-4	12	-12	1	3
O=c1[nH]c2cc3c(cc2cc1C(c1nnnn1Cc1ccccc1)N1CCN2CCCC2C1)OCCO3 (stereo unspecified)	22*	.	-8	.	.	-12
CCC1CCc2sc(C(=O)NC3CCN(Cc4ccccc4)CC3)cc2C1 (stereo unspecified)	29*	7	-6	-18	2	1
Cc1sc(NC(=O)Cn2c(=O)oc3ccccc32)nc1-c1ccc(Cl)cc1	40*	-2	.	-11	0	6
C[C@@H]1CCCCO[C@@H](CN(C)Cc2ccc(Cl)c(Cl)c2)[C@H](C)CN([C@@H](C)CO)C(=O)c2cc(NC(=O)Nc3ccc(F)cc3)ccc2O1	.	-7	-3	3	1	.
COc1ccc(N2C(=O)c3ccccc3NC2c2ccc(OC)c(Cn3nnc4ccccc43)c2)cc1 (stereo unspecified)	30*	.	.	.	.	0
S=C(NCc1ccc2c(c1)OCO2)Nc1ccc(-c2nc3ccccc3[nH]2)cc1	32*	-7	.	-49	2	-9
Cc1ccc(Cl)cc1NC(=O)C(=O)N/N=C/c1ccc2c(c1)OCO2	40*	-3	-8	-9	-7	-1
C[C@@H]1CN([C@@H](C)CO)C(=O)c2cccc(NS(C)(=O)=O)c2O[C@@H]1CN(C)S(=O)(=O)c1cn(C)cn1	.	-58	-5	11	-17	.
C[C@@H]1CN([C@@H](C)CO)C(=O)c2cccc(NC(=O)C3CCOCC3)c2O[C@@H]1CN(C)C(=O)Nc1ccc(C(F)(F)F)cc1	.	3	-3	-2	-2	.
O=C(Nc1cnc2ccccn2c1=O)c1ccc(Cl)cc1Cl	19*	7	-2	-1	-3	5
Cc1ccc(-c2ccc([C@H]3[C@H]4CN(S(=O)(=O)c5cccc(C)c5)CCCCN4[C@H]3CO)cc2)cc1	.	-12	5	26	-9	.
Cc1cccc(NC(=O)c2ccc(S(=O)(=O)NCc3ccco3)cc2)n1	33*	-3	-4	-11	-2	0
CC(=O)c1ccc(OCC(O)CN2CCN(CC(O)COc3ccc(C(C)=O)cc3)CC2)cc1 (stereo unspecified)	-6	.	8	.	.	.
COc1ccccc1-c1ccc([C@@H]2[C@H](CO)N3CCCCN(S(=O)(=O)c4cn(C)cn4)C[C@@H]23)cc1	.	3	10	-2	1	.
COc1cc(O)c(C(CC(=O)N2CCCC2)c2ccc(N(C)C)cc2)c(OC)c1 (stereo unspecified)	-9	.	-1	.	.	.
